Measurements as given in ChEMBL document CHEMBL1123277, “Reactive 5'-substituted thymidine derivatives as potential inhibitors of nucleotide biosynthesis” (J Med Chem, 1986).

Experiments:
[1] = Half-life is estimated by TLC; assay type: ADME
Summary of the method: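 Reactivity toward thiol was measured at pH 7. A 0.25–0.5% solution of compound in MeOH was mixed 1:1 with 1% mercaptoethanol in pH 7 buffer. Loss of alkylating activity was followed by TLC with 4-(4-nitrobenzyl)pyridine spray, and the half-life was estimated from this.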

[2] = test system: L1210; assay: Compound was tested for the cytotoxic concentration that produces 50% inhibition of L1210 cells; assay type: functional, cell-based; details: Mus musculus, read-out: I50
[3] = test system: HEp-2; assay: Compound was tested for the cytotoxic concentration that produces 50% inhibition of cloning of H.Ep.-2 cells; assay type: functional, cell-based; details: Homo sapiens, read-out: I50
[4] = test system: P388; assay: Compound was tested in vivo in […] murine leukemia cells in mice at dose of 200 mg/kg; assay type: functional; details: Mus musculus
[5] = test system: L1210; assay: Compound was tested for the cytotoxic concentration that produces 50% inhibition of L1210 cells.; assay type: functional, cell-based; details: Mus musculus, read-out: I50

SMILES | half-life [1] | IC50 [2] | IC50 [3] | ILS at 200 mg/kg [4] | IC50 [5]
Cc1cn(C2CC(O)C(CNC(=O)CCl)O2)c(=O)[nH]c1=O (stereo not given) | 180 min | 130 µM | 25 µM | 9% | –
Cc1cn(C2CC(O)C(CN(C)C(=O)CCl)O2)c(=O)[nH]c1=O (stereo not given) | – | – | – | – | > 120 µM
